Only some compounds are listed: those with a hit (about 4.8% of all), similar ones and a draw of the others.
SKKanGAS inh: blocks kanamycin growth of S. pyogenes SKKanGAS strain; BacTiter-Glo, 6 h; inhibition, % at 7.5 µM; 1.3% of 300,000 active;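 active = mean replicate score, as percent of positive control median, at least 50; inconclusive = mean below 50 but one replicate at or above 50; inactive = mean and every replicate below 50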;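 note: strain carries kanamycin resistance gene driven by streptokinase promoter and grows in 40 µg/ml kanamycin; loss of luminescence reflects streptokinase promoter inhibition or plain growth inhibition; 0% = median of DMSO wells and 100% = positive control at its reference dose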
UPR CHOP act: activators of apoptotic arm of unfolded protein response (CHOP) | CHO-CHOP luciferase reporter, UPR activation, luminescence; percent of tunicamycin response over DMSO baseline | activation, % at 10 µM | 0.34% of 330,000 active;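 active = at 10 µM dose, activation of 40% or more, normalized to positive control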;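 note: 100% = tunicamycin at 10 µg/mL and 0% = DMSO alone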
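Dosing – one dose, 10 µM in 0.5% DMSO · System – CHO-CHOP cells, stable luciferase reporter of PERK-eIF2a-CHOP signalling · Input – 500 cells/well · Control set – tunicamycin 10 µg/mL final as positive, DMSO-only wells as negative · Timing – 6 h compound treatment, 37 °C · Measure – % activation vs tunicamycin · Technique – luminescence read with Steady-Glo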
CSC inhib: cancer stem cell inhibition; AID 2717; 1.1% of 300,000 active; cancer stem cell-like cells viability, luminescence; inhibition, % at 7.5 µM; in the data active = inhibition above about 75%; inconclusive = no clear call, values can overlap the other calls; tested in HMLE shEcad cells
Mdm2 MdmX PPI: human Mdm2/MdmX binding inhibition; O15151+Q00987; SaOS-2 split-luciferase Mdm2/MdmX complementation, luminescence; inhibition, % at 8 µM; 3% of 330,000 active; AID 485346;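 active = inhibition of at least 50% at 8 µM in the primary screen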
Target sequence (O15151 whole entry, looked up): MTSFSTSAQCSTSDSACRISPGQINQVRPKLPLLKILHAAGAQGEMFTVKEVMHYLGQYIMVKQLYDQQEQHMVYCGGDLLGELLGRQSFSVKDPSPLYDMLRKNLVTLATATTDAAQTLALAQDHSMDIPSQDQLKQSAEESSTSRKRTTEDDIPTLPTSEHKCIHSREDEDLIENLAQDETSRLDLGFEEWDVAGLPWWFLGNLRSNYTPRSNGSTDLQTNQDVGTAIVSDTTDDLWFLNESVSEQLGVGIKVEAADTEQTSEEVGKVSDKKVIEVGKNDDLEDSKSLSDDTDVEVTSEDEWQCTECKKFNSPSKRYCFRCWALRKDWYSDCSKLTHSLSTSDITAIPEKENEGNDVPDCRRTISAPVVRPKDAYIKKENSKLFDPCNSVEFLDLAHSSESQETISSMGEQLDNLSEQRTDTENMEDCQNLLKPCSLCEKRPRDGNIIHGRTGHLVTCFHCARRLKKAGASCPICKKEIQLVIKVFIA
Target sequence (Q00987 whole entry, looked up): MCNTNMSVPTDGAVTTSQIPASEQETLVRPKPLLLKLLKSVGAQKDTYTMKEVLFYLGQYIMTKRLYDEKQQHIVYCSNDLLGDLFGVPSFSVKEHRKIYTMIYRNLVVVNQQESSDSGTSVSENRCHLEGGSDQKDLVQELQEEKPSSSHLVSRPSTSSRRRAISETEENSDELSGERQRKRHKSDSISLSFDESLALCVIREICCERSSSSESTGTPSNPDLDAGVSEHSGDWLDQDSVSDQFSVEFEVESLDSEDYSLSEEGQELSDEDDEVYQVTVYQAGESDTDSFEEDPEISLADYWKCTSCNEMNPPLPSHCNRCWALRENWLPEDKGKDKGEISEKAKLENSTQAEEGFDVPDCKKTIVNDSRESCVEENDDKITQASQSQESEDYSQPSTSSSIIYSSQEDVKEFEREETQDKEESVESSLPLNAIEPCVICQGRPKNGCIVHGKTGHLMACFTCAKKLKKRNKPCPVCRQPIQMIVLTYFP
XBP1 UPR activ: adaptive UPR (XBP1) activation; CHO-XBP1 luciferase reporter, IRE1-XBP1 UPR activation, luminescence; percent of tunicamycin response, DMSO as zero; activation, % at 20 µM; 0.33% of 330,000 active;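 active = versus positive control, 20 µM dose yields 30% or more activation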;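 note: 100% = tunicamycin at 10 µg/mL and 0% = DMSO only wells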
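Test system: CHO-XBP1 luciferase reporter cells | Buffer or medium: Serum-containing F12 medium, 10% FBS | Schedule: 6 h compound exposure at 37 °C, 5% CO2 | Detection: Steady-Glo luciferase glow luminescence, 10 min after reagent addition | Read-out basis: Activation, % of tunicamycin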
Beta cell apopt: beta cell apoptosis inhibition; INS-1E cytokine-induced death, ATP luminescence, 48 h; percent of positive-control rescue, neutral wells zero; protection from apoptosis, % (test concentration not listed); 0.8% of 300,000 active;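 active = Every replicate reaches about 75%, or at least half do and their mean reaches it too, limit read from the data; inconclusive = At least half of replicates reach the limit but their mean does not; inactive = Under half of replicates reach the limit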;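 note: 0% = cytokine-treated negative control wells and 100% = positive control rescue; higher means more ATP so stronger rescue from cytokine killing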
Mdm2 MdmX conf: human Mdm2/MdmX binding inhibition, confirmed; luminescent assay; 55% of 10,000 active; inhibition, % at 8 µM; shares compounds with Mdm2 MdmX PPI; in the data active = inhibition above about 40%
FLuc counter: counter-screen for Mdm2/MdmX inhibitors: full-length luciferase; shares compounds with Mdm2 MdmX PPI; SaOS-2 full-length luciferase counterscreen, luminescence; inhibition, % at 8 µM; 77% of 6,200 active; AID 504607;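 active = mean inhibition at 8 µM reaching about 37%, which flags the compound as non-specific, limit read from the data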;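 note: p53-null SaOS-2 cells with luciferase driven by a doxycycline-inducible promoter; compound on cells about two nights before reading with doxycycline added after day one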
* marks the source's active call; other numbers are inactive results; ? = inconclusive; . = not tested or not shown; ! = not active in a repeat.

SMILES	SKKanGAS inh	UPR CHOP act	CSC inhib	Mdm2 MdmX PPI	XBP1 UPR activ	Beta cell apopt	Mdm2 MdmX conf	FLuc counter
CC(C)(C)c1ccc(/C=N/NC(=O)Cc2c[nH]c3ccccc23)cc1	9	2	72	55*	6	-2	-32	.
O=C(Nc1ccc(Cl)cc1)Nc1nnc(CSCc2ccc(Cl)cc2)s1	-2	3	59	98*	9	?	21	.
Cc1ccc(-c2nc3c(c(SCC(=O)N4CCOCC4)n2)Cc2c(CO)cnc(C)c2O3)cc1	8	2	1	23	-1	2	.	.
O=c1cc(N2CCCCC2)c(-c2ccccc2)nn1Cc1ccccc1Cl	43	2	-6	24	-4	11	.	.
N#Cc1c(F)cccc1N1CCN(Cc2ccc3c(c2)OCO3)CC1	12	1	8	3	0	2	.	.
N#CC(C#N)=c1ccc2c(c1)N1C(c3ccccc3)=CC(c3ccccc3)C3CCCCC31N=2 (stereo unspecified)	18	1	6	61*	6	0	32	.
COC(=O)C1=C(C)N(Cc2ccccc2)C(=NCCc2cccnc2)N[C@H]1c1ccc(Br)cc1	.	1	-4	85*	4	2	47*	54*
O=C1C=CC(=C(c2ccc(O)cc2)c2ccc(O)cc2)C=C1	.	27	.	91*	-2	-5	70*	45*
COc1ccc(CCN2CC(C(=O)NCCN3CCOC3=O)CCC2=O)cc1 (stereo unspecified)	0	3	-17	33	-1	-1	.	.
COc1ccc(Sc2nnc(Cc3ccccc3)c3ccccc23)cc1	12	2	62	72*	-2	-7	48*	88*
COc1cc(CNCCc2ccc(S(N)(=O)=O)cc2)ccc1OCC(=O)NC1CCCCC1	-3	1	-5	23	-2	-7	.	.
CCOc1ccccc1NCc1cc(=O)oc2cc(C)c(O)cc12	-5	2	3	7	15	9	.	.
COc1cc(C(=O)/C=C/c2cccnc2)ccc1O	7	4	28	51*	-3	.	18	.
NC(=O)[C@H]1CC2(CC(c3cccc(NC(=O)CC(c4ccccc4)c4ccccc4)c3)=NO2)CN1C(=O)CC(c1ccccc1)c1ccccc1 (stereo partly specified)	40	9	13	68*	-1	-3	52*	57*
NC(=O)c1ccsc1NC(=O)c1ccc(S(=O)(=O)N2CCCc3ccccc32)cc1	28	4	48	59*	0	.	1	.
Cc1ccc(C)c(OCC(=O)NNC(=O)CCN2CCN(c3ccccc3)CC2)c1	.	1	-3	9	1	-2	.	.
CN(C)c1nc(NCc2ccccc2)nc(N/N=C/c2ccc(Br)cc2)n1	1	2	5	90*	9	10	33	.
Cc1ccc(N/N=C2\CC(=O)c3ccccc32)cc1Cl	25	49*	77*	58*	96*	31	6	.
Cc1nn(C(C)(C)C)c(OC(=O)C2CCCC2)c1S(=O)(=O)c1ccccc1	2	.	.	.	.	.	.	.
COc1ccc(NC(=O)N2CCCC(c3nc(-c4ccc(OC)cc4)no3)C2)cc1 (stereo unspecified)	-24	2	-1	3	-2	-1	.	.
O=C(CSc1cccc[n+]1[O-])Nc1ccccc1C(F)(F)F	.	1	-4	-1	-1	-7	.	.
O=C(C#Cc1ccccc1)c1ccc([N+](=O)[O-])cc1	-1	30	.	97*	-2	.	82*	58*
CN1CCN(CCCN2c3ccccc3Sc3ccc(Cl)cc32)CC1	6	3	94*!	54*	3	3	32	.
COC(=O)c1cc(C(=O)OC)n(Cc2ccc(F)cc2)c1C	-3	0	-3	-21	-2	-4	.	.
CCOC(=O)c1c(CN(C)C)n(C)c2c(O)c(N=NC(N)=O)c3ccc(Br)cc3c12	20	5	-1	77*	0	-6	47*	28
SMILES	SKKanGAS inh	UPR CHOP act	CSC inhib	Mdm2 MdmX PPI	XBP1 UPR activ	Beta cell apopt	Mdm2 MdmX conf	FLuc counter
O=C(O)CC1CCS(=O)(=O)C1 (stereo unspecified)	1	0	-20	4	2	-5	.	.
O=C1N/C(=N\N=C\c2cccs2)SC1Cc1cccc(Cl)c1Cl (stereo unspecified)	-25	1	50	83*	3	4	62*	58*
Cc1cccc(N(C)S(=O)(=O)c2ccc(-c3cnc(C4CC4)o3)cc2)c1	2	0	78*	74*	4	54	59*	103*
COc1ccc(-c2c(C)nn3c(N4CCN(Cc5ccccc5)CC4)cc(C)nc23)cc1OC	2	0	26	50*	-2	7	9	.
O=C(CNC(=O)C1CCCCC1)NNC(=O)c1ccccc1Br	5	-1	-21	6	-8	0	.	.
Fc1ccccc1C1c2[nH]c3ccccc3c2CCN1CCCn1cccn1 (stereo unspecified)	1	-1	-4	59*	-6	-4	22	.
O=C(CCC1CCCCC1)NCCN1C2=NC[C@@H](Cc3ccccc3)N2C[C@H]1Cc1ccc(O)cc1	-3	1	1	67*	-1	-5	54*	63*
N#Cc1c(NC(=O)CSc2ncc(-c3ccccc3)n2CC2CCCO2)sc2c1CCCC2 (stereo unspecified)	6	-3	.	76*	-1	7	42*	67*
O=C(Nc1nc(-c2ccccc2)cs1)c1cccc([N+](=O)[O-])c1	19	3	19	-28	7	5	.	.
CC(=O)N1CCN(CC(=O)Nc2cc(S(=O)(=O)N3CCCCC3)ccc2C)CC1	.	-2	-7	17	2	0	.	.
CCN(c1ccccc1)S(=O)(=O)c1ccc(Oc2ccc(-n3ccnc3)cc2)nc1	8	4	-6	59*	-4	13	58*	63*
CCN1CCN(S(=O)(=O)c2ccc(C(C)(C)C)cc2)CC1	11	0	-4	2	-2	-1	.	.
COc1ccc(OCCn2c(NC(=O)c3ccco3)nc3ccccc32)cc1	62*	-1	16	57*	1	16	11	.
CC(C)C[C@@H](CO)N(Cc1ccccc1)S(=O)(=O)N(Cc1ccccc1)[C@H](CO)CC(C)C	.	3	125*	81*	17	31	19	.
COc1ccc(Cl)cc1S(=O)(=O)N1CCC(C(=O)NCCC2=CCCCC2)CC1	-13	1	-8	14	-1	4	.	.

From PubChem
